The subject of test [1] is Rattus norvegicus. Kind of test: Plasma concentration was evaluated for corresponding carboxylic acid metabolite at 100 mg/kg dose peroral administration in rats after 60 min. The test is classed as functional, organism-based. On the set-up: dose 100 mg/kg. In a few lines:
(§1)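 Rats dosed by oral gavage, 100 mg/kg suspended in 0.2% methylcellulose (4 mL/kg). Blood taken from lateral tail vein, plasma separated. Proteins precipitated with 2 volumes methanol before reversed-phase HPLC, or plasma acidified and ether-extracted for normal-phase HPLC. Parent hydroxamate and carboxylic acid metabolite measured. Average of four determinations with range.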

Test [2] has as its system Rattus norvegicus. The test can be described thus: Inhibition of leukotriene biosynthesis was determined in vivo with the rat peritoneal anaphylaxis model administered perorally at 100 mg/kg. It is filed as functional. Particulars: route oral. In a few lines:
(§2)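 Fasted male Sprague-Dawley rats sensitized ip with rabbit anti-BSA in PBS pH 7.1, then challenged ip 3 h later with BSA (4 mg) in PBS containing 30 mM L-cysteine. Compound in 0.2% methylcellulose given by gavage 1 h before challenge; 6–8 rats per group. Peritoneal fluid collected 15 min after challenge, LTC4 measured by RIA. % inhibition vs control mean, ± SEM; significance at […].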

In test [3] the test system is Rattus norvegicus. The test can be described thus: Plasma concentration was evaluated for corresponding hydroxamic acid metabolite at 100 mg/kg dose peroral administration in rats after 20 min. The test is classed as functional, organism-based. On the set-up: dose 100 mg/kg. In a few lines:
as §1

Test [4] has as its system Rattus norvegicus. Kind of test: Plasma concentration was evaluated for corresponding carboxylic acid metabolite at 100 mg/kg dose peroral administration in rats after 20 min. The test is classed as functional, organism-based. Further details: dose 100 mg/kg. In a few lines: as §1
The subject of test [5] is Rattus norvegicus. Kind of test: Plasma concentration was evaluated for corresponding hydroxamic acid metabolite at 100 mg/kg dose peroral administration in rats after 60 min. It is filed as functional, organism-based. Further details: dose 100 mg/kg. In a few lines: as §1
For test [6], the target named is T1, Polyunsaturated fatty acid 5-lipoxygenase (Rattus norvegicus, UniProt P12527).
T1 sequence (P12527 whole entry): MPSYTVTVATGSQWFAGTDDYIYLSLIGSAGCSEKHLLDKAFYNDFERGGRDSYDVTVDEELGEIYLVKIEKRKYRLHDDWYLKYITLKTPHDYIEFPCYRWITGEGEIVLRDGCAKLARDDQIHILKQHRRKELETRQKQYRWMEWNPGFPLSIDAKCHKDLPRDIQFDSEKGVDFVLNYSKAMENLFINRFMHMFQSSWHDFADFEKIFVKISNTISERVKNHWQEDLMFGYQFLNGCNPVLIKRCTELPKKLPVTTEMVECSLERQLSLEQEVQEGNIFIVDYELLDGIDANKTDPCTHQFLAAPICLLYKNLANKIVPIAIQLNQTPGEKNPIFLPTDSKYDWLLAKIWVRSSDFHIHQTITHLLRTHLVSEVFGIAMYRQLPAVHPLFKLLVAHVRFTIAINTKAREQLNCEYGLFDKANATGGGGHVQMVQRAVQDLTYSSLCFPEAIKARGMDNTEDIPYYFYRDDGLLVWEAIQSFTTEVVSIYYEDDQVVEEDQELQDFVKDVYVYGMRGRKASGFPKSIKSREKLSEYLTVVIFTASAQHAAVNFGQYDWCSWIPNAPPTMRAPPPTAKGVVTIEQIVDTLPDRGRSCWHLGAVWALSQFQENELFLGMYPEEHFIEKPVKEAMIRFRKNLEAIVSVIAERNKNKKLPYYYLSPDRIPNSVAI
The test can be described thus: In vitro inhibitory activity against 5-lipoxygenase in rat RBL-1 cells. It is filed as cell-based. In a few lines:
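RBL-1 cell homogenate, 20000g supernatant (from 6 × 10^4 cells) in 200-μL incubations with 2% DMSO vehicle and varied inhibitor concentrations. Reaction started with radiolabeled arachidonic acid, stopped by acidification and ether extraction. Products separated from substrate by TLC and counted by scintillation. Triplicate incubations, compared against mean of vehicle controls (n = 8). IC50 with 95% confidence limits from linear regression of % inhibition vs log concentration.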

In test [7] the test system is Rattus norvegicus. The test can be described thus: Inhibition of leukotriene biosynthesis was determined in vivo with the rat peritoneal anaphylaxis model administered perorally at 100 mg/kg; not significant. It is filed as functional, organism-based. On the set-up: dose 100 mg/kg. In a few lines: as §2
The subject of test [8] is Rattus norvegicus. Kind of test: Inhibition of leukotriene biosynthesis was determined in vivo with the rat peritoneal anaphylaxis model administered perorally at 100 mg/kg *p > 0.05. It is filed as functional. The conditions noted are these: route oral. In a few lines:
as §2

Activity calls are given as the source filed them. No cut-off for these calls is given here.

By inhibition in vivo is commonly meant the share of the control response that was lost under treatment. A high value points to a response far below the control. What is called IC50 is the concentration that gives 50% inhibition.

Regarding `CC(C(=O)N(C)O)c1ccc(OCc2ccccc2)cc1` (stereo not drawn), the Concentration turned out to be 51 µM in test [1], 8.4 µM in test [3], 16 µM in test [4] and 7.9 µM in test [5]. Besides, in test [2], the inhibition in vivo at 100 mg/kg amounted to 62%. Moreover, in test [6], the IC50 came to 280 nM.

Take `CC(C)Cc1ccc(C(C)C(=O)NO)cc1` (stereo not drawn) [IBUPROXAM]: the Concentration in test [1] was found to be 146 µM; in test [3] it was 49 µM; in test [4] it was 114 µM; in test [5], 27 µM. For the same compound, the inhibition result in test [7] is “inactive”. This compound registered an IC50 in test [6] of 4840 nM.

`CN(O)C(=O)c1ccc2ccccc2c1`: the inhibition result in test [7] is “inactive”.

Regarding `CC(C)Cc1ccc(CCC(=O)N(C)O)cc1`, the Concentration in test [1] was 80 µM; in test [3] it was < 10 µM; in test [4], 349 µM; in test [5], < 10 µM.

Turning to `CC(C)Cc1ccc(C(C)(C)C(=O)N(C)O)cc1`, the Concentration in test [1] is < 1 µM; in test [3], 5.8 µM; in test [4], 9.3 µM; in test [5], < 1 µM.

On to `CC(C)Cc1ccc(C(C(=O)N(C)O)C(C)C)cc1` (stereo not drawn), for which the Concentration in test [1] is 7.5 µM; in test [3], 5 µM; in test [4] it was 3.7 µM; in test [5], 7.9 µM.

Turning to `CC(C)Oc1ccc(C(C)C(=O)N(C)O)cc1` (stereo not drawn), 100 mg/kg produced 67% inhibition in vivo in test [2]. In test [5], the Concentration came out at 38 µM. Moreover, half-maximal inhibition in test [6] (IC50) was put at 3700 nM.

As to `CN(O)C(=O)/C=C/c1ccc2ccccc2c1`, at 100 mg/kg the inhibition in vivo in test [8] was 66%.

Turning to `CC(C)Cc1ccc(C(C)C(=O)N(O)C(C)C)cc1` (stereo not drawn), the Concentration in test [1], in test [3], in test [4] and in test [5] was < 4 µM each time.

In the case of `CC(C)Cc1ccc(C(=O)N(C)O)cc1`, the Concentration in test [1] was 404 µM; in test [3], < 5 µM; in test [4], 432 µM; in test [5] it was < 5 µM.

For `CC(C)Cc1ccc(CC(=O)N(C)O)cc1`, the Concentration in test [1] came to 138 µM; in test [3], 46 µM; in test [4], 162 µM; in test [5], 12 µM.

In test [2], `Cc1cc(C)c(-c2ccc(C(=O)N(C)O)cc2)c(C)c1` gave an inhibition in vivo at 100 mg/kg of 41%. It took 60 nM to reach half-maximal inhibition in test [6] (IC50).

Regarding `Cc1cc(C)c(-c2ccc(C(=O)NO)cc2)c(C)c1`, the inhibition result in test [7] was “inactive”.

As to `CCCCOc1ccc(C(C)C(=O)N(C)O)cc1` (stereo not drawn), the Concentration is 50 µM in test [1], 38 µM in test [3], 40 µM in test [4] and 13 µM in test [5]. In test [2], this compound yielded an inhibition in vivo at 100 mg/kg of 62%. In test [6], this compound registered an IC50 of 730 nM.

On to `CC(C)Cc1ccc(/C=C/C(=O)N(C)O)cc1`, for which the Concentration in test [1] is 4.5 µM; in test [3] it was < 4 µM; in test [4], 1.9 µM; in test [5], < 4 µM.

`CC(C)Cc1ccc(C(C)C(=O)N(C)O)cc1` (stereo not drawn): the Concentration in test [1] stood at 36 µM; in test [3], 32 µM; in test [4], 41 µM; in test [5], 14 µM. This compound also showed an inhibition in vivo at 100 mg/kg in test [2] of 65%. In test [6], this compound gave a half-inhibitory concentration (IC50) of 980 nM.

`COc1ccc2cc(C(C)C(=O)N(C)O)ccc2c1` (stereo not drawn): the Concentration in test [1] worked out at 4 µM; in test [3] it was 1.7 µM; in test [4] it was 3 µM; in test [5], 1.3 µM. In test [2], this compound yielded an inhibition in vivo at 100 mg/kg of 52%. The compound further displayed an IC50 in test [6] of 410 nM.

With `Cc1cc(C)c(-c2ccc(/C=C/C(=O)N(C)O)cc2)c(C)c1`, in test [7], the inhibition result was “inactive”. For the same compound, the midpoint of inhibition in test [6], the IC50, lay at 22 nM.

Source of the values: ChEMBL document CHEMBL1123650, “In vivo characterization of hydroxamic acid inhibitors of 5-lipoxygenase” (J Med Chem, 1987).
